Measured values as given in PubChem BioAssay.
The source made the active and inactive calls.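 Rule for the calls, unless noted: active = viability loss from added drug above about 55%, and viability with drug at most 40%, in both replicates (limit read from the data, passing the limit was not always enough); inconclusive = both conditions met in only one replicate; inactive = neither replicate meets both conditions.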

How the values were obtained:
[1] = reducers of endogenous Her2 protein level, primary screen, SKBR3 breast tumor cells, AlphaScreen, ATP viability (AID 461;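 active = Her2 level under about 52% in both replicate screens, with viability over 70% of control, limit read from the data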;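 for Her2 level: lower value means less Her2 protein in the cells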;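 for viability: percent of carrier control wells set as 100% viability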); conditions: 18-24 h, measured here: SKBR3 viability, ATP luminescence, at 10 µM
[2] = biological target: Receptor tyrosine-protein kinase erbB-2 (Homo sapiens) (UniProt P04626); experiment: as above; conditions: 18-24 h, at 10 µM, stronger effect = lower value
Sequence of Receptor tyrosine-protein kinase erbB-2 (Homo sapiens) (P04626 whole entry, looked up): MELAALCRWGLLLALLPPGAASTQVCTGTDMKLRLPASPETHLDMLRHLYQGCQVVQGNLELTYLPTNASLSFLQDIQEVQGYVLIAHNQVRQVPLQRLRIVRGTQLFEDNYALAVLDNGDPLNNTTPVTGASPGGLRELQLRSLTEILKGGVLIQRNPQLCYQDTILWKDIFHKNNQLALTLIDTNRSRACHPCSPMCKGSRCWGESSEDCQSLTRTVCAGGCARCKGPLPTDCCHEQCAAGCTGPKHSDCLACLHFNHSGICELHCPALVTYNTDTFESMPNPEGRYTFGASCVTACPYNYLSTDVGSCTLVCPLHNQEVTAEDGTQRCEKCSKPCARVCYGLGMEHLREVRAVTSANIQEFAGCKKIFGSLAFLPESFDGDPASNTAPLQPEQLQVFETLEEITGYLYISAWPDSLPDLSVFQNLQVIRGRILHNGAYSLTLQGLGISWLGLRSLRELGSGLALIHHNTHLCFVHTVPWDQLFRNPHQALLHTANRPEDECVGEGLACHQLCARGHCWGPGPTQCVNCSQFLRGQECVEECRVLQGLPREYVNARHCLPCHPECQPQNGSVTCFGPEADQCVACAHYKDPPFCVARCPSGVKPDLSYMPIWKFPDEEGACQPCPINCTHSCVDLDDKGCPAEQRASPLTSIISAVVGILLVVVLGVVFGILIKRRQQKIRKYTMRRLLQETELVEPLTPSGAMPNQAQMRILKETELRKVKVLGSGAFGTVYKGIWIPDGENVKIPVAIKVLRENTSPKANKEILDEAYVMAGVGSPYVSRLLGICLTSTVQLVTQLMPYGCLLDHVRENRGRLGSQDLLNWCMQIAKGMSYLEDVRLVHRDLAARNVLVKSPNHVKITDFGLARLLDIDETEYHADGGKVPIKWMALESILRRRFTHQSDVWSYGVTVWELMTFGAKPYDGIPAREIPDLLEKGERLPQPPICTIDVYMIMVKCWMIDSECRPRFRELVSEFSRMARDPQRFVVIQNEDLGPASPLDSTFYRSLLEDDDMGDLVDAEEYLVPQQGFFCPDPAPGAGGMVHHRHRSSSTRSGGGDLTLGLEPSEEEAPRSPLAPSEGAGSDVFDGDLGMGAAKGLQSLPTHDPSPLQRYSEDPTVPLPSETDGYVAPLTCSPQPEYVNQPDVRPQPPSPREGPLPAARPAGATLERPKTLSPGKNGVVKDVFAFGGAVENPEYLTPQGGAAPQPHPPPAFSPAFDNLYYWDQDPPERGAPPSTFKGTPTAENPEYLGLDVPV

[3] = SK-BR-3 cell growth inhibitors, pilot screen, 24 h, human (AID 572;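 active = viability at or below 10% of carrier control in both of two separate runs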;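 note: compound exposure lasted between 18 and 24 h rather than exactly 24 h; 100% = carrier-treated control wells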); conditions: SK-BR-3 viability, CellTiter-Glo luminescence, at 10 µM, stronger effect = lower value
[4] = HUVEC growth inhibition – cell-based, human, primary screen (AID 575;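 active = viability at or below 30% in both replicate assays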;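 note: 100% = median of untreated cell wells with 0.1% DMSO on each plate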); conditions: HUVEC proliferation, CellTiter-Glo luminescence, 72 h; at 10 µM; stronger effect = lower value
How it was run: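 system = HUVEC primary cells | amount = 1250 cells/well | buffer or medium = supplemented EBM, 2% fetal bovine serum | dosing = single-point 10 µM, DMSO 0.1% final | times = 72 h compound incubation | detection = CTG luminescence | read-out = % viability relative to median vehicle-well signal on each plate | control set = vehicle and MePR control wells | format = collagen-coated 384-well format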

[5] = growth inhibitors of H69AR lung tumor, primary screen, human, duplicate replicates (AID 580;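 active = viability at or under a set limit in both replicates, limit being median viability minus 3 SD, cut at about 48% in these data, passing the limit was not always enough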;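 note: 100% = mean luminescence of untreated wells and 0% = no signal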); conditions: H69AR lung tumor cells viability, ATP luminescence, 72 h; at 10 µM; stronger effect = lower value
[6] = reversal of MRP1-mediated doxorubicin resistance, pilot screen, H69AR cells, doxorubicin co-treatment (AID 601); conditions: CellTiter-Glo, 72 h, at 10 µM; for differential viability (reversal): stronger effect = higher value
[7] = 384-well plate pilot, post-Golgi transport modulator project, inhibition of yeast transport mutant growth (AID 636; in the data active = inhibition above about 31%); conditions: absorbance 615 nm, about 18 h, stronger effect = higher value
[8] = growth suppression of yeast trafficking mutant, preliminary HTS, modulators of trafficking downstream of Golgi apparatus project, 1536-format plate, OD 615 nm (AID 637; in the data active = inhibition above about 30%); conditions: yeast transport mutant growth, absorbance 615 nm, 18 h; stronger effect = higher value
[9] = H69AR cells + 2 uM doxorubicin, measured here: viability with 2 uM doxorubicin, stronger effect = lower value
[10] = H69AR cells, compound alone cytotoxicity

Structure (SMILES) | viability [1] | Her2 level [2] | viability [3] | viability [4] | viability [5] | differential viability (reversal) ([6]; H69AR cells + 2 uM doxorubicin) | viability [6, 9] | viability [6, 10] | inhibition [7] | inhibition [8]
CCOC(=O)N1CCC2(CC1)CC(=O)c1c(ccc3oc(C(=O)O)c(C)c13)O2 | 118% | 96% (inactive) | 118% (inactive) | 111% (inactive) | 92.3% (inactive) | 3.56% (inactive) | 88.7% | 92.3% | -0.79% (inactive) | -4.55% (inactive)
Cc1ccc(-c2csc3nnc(SCC(=O)NCc4ccco4)n23)cc1 | 88.5% | 84.5% (inactive) | 88.5% (inactive) | 85.6% (inactive) | 84.2% (inactive) | 0.64% (inactive) | 83.6% | 84.2% | -6.27% (inactive) | -4.19% (inactive)
Cc1ccc(CCNC(=O)C2CCN(S(=O)(=O)c3ccc4c(c3)CCC(=O)N4)CC2)cc1 | 98.5% | 100% (inactive) | 98.5% (inactive) | 44.2% (inactive) | 79.9% (inactive) | 10.6% (inactive) | 69.3% | 79.9% | -0.67% (inactive) | -6.07% (inactive)
N#CCCN(C(=O)Nc1ccc(Cl)cc1)c1ccccc1 | 94% | 111% (inactive) | 94% (inactive) | 113% (inactive) | 105% (inactive) | 9.02% (inactive) | 95.5% | 105% | -2% (inactive) | 0% (inactive)
COc1ccccc1NC(=O)CSc1nnnn1-c1ccc2c(c1)OCO2 | 92% | 84% (inactive) | 92% (inactive) | 98.7% (inactive) | 90.9% (inactive) | 15.1% (inactive) | 75.8% | 90.9% | -4.11% (inactive) | 0% (inactive)
CCOc1cc(C2c3c(n[nH]c3C)C(=O)N2c2ccc(Br)cc2)ccc1O (stereo not given) | 102% | 71.5% (inactive) | 102% (inactive) | 53.1% (inactive) | 72.9% (inactive) | 9.98% (inactive) | 62.9% | 72.9% | -4.27% (inactive) | 3.44% (inactive)
Cc1cccc(Cc2nnc(NC(=O)c3cccc(S(=O)(=O)N4CCOCC4)c3)s2)c1 | 107% | 100% (inactive) | 107% (inactive) | 87.1% (inactive) | 79.2% (inactive) | -2.97% (inactive) | 82.2% | 79.2% | -1.82% (inactive) | -5.33% (inactive)
COc1ccc(OC)c(NC(=O)CSc2nc3ccccc3c(=O)n2CCNC(C)=O)c1 | 118% | 108% (inactive) | 118% (inactive) | 95.4% (inactive) | 80.7% (inactive) | 64.1% (active) | 16.6% | 80.7% | -1.58% (inactive) | 0.32% (inactive)
